IC50 and Activity data for 8 compounds are collected here from ChEMBL document CHEMBL1137676, “Nitroimidazolyl-1,3,4-thiadiazole-based anti-leishmanial agents: synthesis and in vitro biological evaluation” (Eur J Med Chem, 2009).

Active and inactive are the calls of the source. The calls are words filed in the database; no cut-off is given here.

For series [1], the system named is Leishmania major. Briefly: Antileishmanial activity against promastigote form of Leishmania major MRHO/IR/75/ER after 24 hrs by MTT assay. In kind it is functional, organism-based. Put shortly:
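Early-log promastigotes (2 × 10⁶/mL) were incubated with serial drug dilutions for 24 h at 25 °C in phenol red-free RPMI 1640 with 10% FBS, 2 mM glutamine and antibiotics, pH ~7.2. MTT at 0.5 mg/mL was added for 4 h at 37 °C, formazan was dissolved in DMSO and read at 492 nm. Controls received medium plus DMSO. IC₅₀ came from linear regression over ≥2 independent triplicate experiments, given as mean ± SD.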
In general terms: Formazan colour is commonly taken as a measure of viable cells.

A short description of series [2]: Cytotoxicity against mouse peritoneal macrophages assessed as cell viability after 24 hrs by MTT assay. In kind it is cell-based. More on the design: concentration or dose not given beside the values. The conditions noted are these: peritoneal macrophage cell. Put shortly: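 Mouse peritoneal macrophages were plated at 2 × 10⁵ cells/well. After adherence, the medium was replaced with compound-containing medium for 24 h at 37 °C, 5% CO₂, with medium-plus-DMSO controls. Viability was read by MTT colorimetric assay.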

Series [3] deals with Leishmania major. Kind of series: Antileishmanial activity against amastigote form of Leishmania major MRHO/IR/75/ER in mouse peritoneal macrophages assessed as decrease in macrophage infectivity after 24 hrs. In kind it is functional, organism-based. The procedure, abridged: (§1)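 Mouse peritoneal macrophages were seeded on glass coverslips at 1 × 10⁶ per well, and non-adherent cells were washed off after 1 h. Stationary-phase promastigotes were added at 3 per macrophage for 2 h at 37 °C in CO₂, then unbound parasites were washed away. Cells got drug-containing medium for 24 h and were then methanol-fixed and Giemsa-stained, counting 60 cells per well. Infectivity index = % infected macrophages × mean amastigotes per infected cell. Two sets of experiments were run.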

For series [4], the system named is Leishmania major. Briefly: Antileishmanial activity against amastigote form of Leishmania major MRHO/IR/75/ER in mouse peritoneal macrophages assessed as decrease in infectivity index after 24 hrs. The class given is functional, organism-based. Put shortly:
as §1

Series [5] has as its system Leishmania major. Kind of series: Antileishmanial activity against amastigote form of Leishmania major MRHO/IR/75/ER in mouse peritoneal macrophages assessed as decrease in number of amastigotes per macrophage after 24 hrs. In kind it is functional, organism-based. The procedure, abridged:
as §1

The mark [6] stands for this setting: Leishmania major, MRHO/IR/75/ER, 24 h.

Take `Cn1c([N+](=O)[O-])cnc1-c1nnc(N2CCN(C(=O)c3cccs3)CC2)s1`: half-maximal inhibition in series [1] (setting [6]) (IC50) was put at 25.6 µM. Also, in series [2], the Activity result is recorded as “Non-toxic”.

As for `Cn1c([N+](=O)[O-])cnc1-c1nnc(N2CCN(C(=O)c3ccccc3Cl)CC2)s1`, in series [1] (setting [6]), half-maximal inhibition (IC50) required 20.3 µM. The Activity result in series [2] is given as “Non-toxic”.

Compound `Cn1c([N+](=O)[O-])cnc1-c1nnc(N2CCN(C(=O)c3ccc(Br)s3)CC2)s1` gave a half-inhibitory concentration (IC50) in series [1] (setting [6]) of 16 µM. In addition, the Activity result in series [2] is given as “Non-toxic”.

As for `Cn1c([N+](=O)[O-])cnc1-c1nnc(N2CCN(C(=O)c3ccccc3)CC2)s1`, the result in series [3], in series [4] and in series [5] was Active. This compound had an IC50 in series [1] (setting [6]) of 10.4 µM. The Activity result in series [2] is on record as “Non-toxic”.

The compound MEGLUMINE ANTIMONATE returned an IC50 in series [1] of 82 µM. Moreover, the Activity in series [2] is recorded as 40%.

Consider `Cn1c([N+](=O)[O-])cnc1-c1nnc(N2CCN(C(=O)c3ccc(Cl)s3)CC2)s1`, for which the outcome in series [3], in series [4] and in series [5] was Active. For the same compound, inhibition in series [1] (setting [6]) was half-maximal at 9.35 µM (IC50). In series [2], the Activity entry was “Non-toxic”.

As for `Cn1c([N+](=O)[O-])cnc1-c1nnc(N2CCN(C(=O)c3ccc(Cl)cc3)CC2)s1`, the midpoint of inhibition in series [1] (setting [6]), the IC50, lay at 42.9 µM. Further, in series [2], the Activity entry is on record as “Non-toxic”.

Compound `Cn1c([N+](=O)[O-])cnc1-c1nnc(N2CCN(C(=O)c3cccc(Cl)c3)CC2)s1` displayed a concentration for half-maximal inhibition (IC50) in series [1] (setting [6]) of 17.9 µM. In addition, in series [2], the Activity result is “Non-toxic”.

As a reminder, the IC50 is the concentration that gives 50% inhibition.
